KCNK3 block = human KCNK3 channel inhibition, primary screen | CHO-KCNK3 thallium flux, FluxOR fluorescence; hits give low values | B-score at 10 µM | hit rate 0.84% among 340,000 | AID 602410;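 active means B-score under library mean minus 4 SD, starting fluorescence ratio at most library mean plus 5 SD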;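 further: more negative B-score means stronger inhibition of thallium flux through KCNK3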
KCNQ1 block = inhibitors of human KCNQ1 potassium channel. CHO-K1 KCNQ1, FluxOR thallium flux fluorescence; hits give high values. B-score at 10 µM. hit rate 1.3% among 310,000. AID 2642;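 active means compounds whose thallium flux B-score, printed positive for inhibition, exceeds three library SD while starting fluorescence stays within three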;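 further: channel opened by potassium depolarization with thallium stimulus after 20 min compound exposure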
Kir21 inh = blocks the mouse Kir2.1 inward-rectifier potassium channel | P35561 | HEK293-Kir2.1, FluxOR thallium flux fluorescence; hits give low values | B-score at 10 µM | hit rate 0.85% among 310,000 | AID 1672;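 active means fluorescence ratio B-score at or below minus 3 SD of library scores, with starting-brightness B-score within 2 SD, cut at about -4.2 in these data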;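 further: channel flux triggered by added potassium and thallium sulfate stimulus; B-score of peak minus minimum fluorescence over baseline after thallium stimulus; more negative B-score means stronger Kir2.1 block with less thallium influx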
Target sequence (P35561 whole entry, looked up): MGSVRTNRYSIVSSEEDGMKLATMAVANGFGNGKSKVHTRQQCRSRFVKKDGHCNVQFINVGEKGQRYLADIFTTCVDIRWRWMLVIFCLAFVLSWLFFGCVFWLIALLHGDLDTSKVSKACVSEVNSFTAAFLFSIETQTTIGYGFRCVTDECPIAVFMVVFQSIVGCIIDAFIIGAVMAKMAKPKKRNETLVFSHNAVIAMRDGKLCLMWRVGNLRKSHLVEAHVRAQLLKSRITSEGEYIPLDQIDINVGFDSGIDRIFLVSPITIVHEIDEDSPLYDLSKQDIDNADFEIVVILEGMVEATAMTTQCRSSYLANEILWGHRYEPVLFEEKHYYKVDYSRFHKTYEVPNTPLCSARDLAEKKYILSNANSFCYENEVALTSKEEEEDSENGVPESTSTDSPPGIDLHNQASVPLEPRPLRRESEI
KCNQ1 act = potentiates or activates the human KCNQ1 potassium channel; P51787; CHO-K1 KCNQ1, thallium flux FluxOR fluorescence; hits give high values; B-score at 10 µM; hit rate 0.35% among 310,000; AID 2648;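 active means fluorescence ratio B-score, a plate-corrected score, at least three library SD, with initial intensity B-score within 5 SD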
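Medium – assay buffer, equal DMSO in all wells · Material – CHO-K1 cell line with stable KCNQ1 potassium channel expression · Signal – kinetic FluxOR thallium fluorescence, 10-s 1-Hz baseline, 110-s post-stimulus read · Compound – single concentration per compound, DMSO matched to controls · Schedule – 37 °C overnight plating, 90-min dark dye load, 20-min compound pretreatment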
hERG protect = shields human hERG channel from block by proarrhythmic agents; Q12809; CHO-hERG, FluxOR thallium flux, dofetilide IC70 present; activation (rescue from dofetilide block), less the hit threshold, % at 10 µM; hit rate 0.51% among 310,000;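 active means activation above the mean of controls blocked by dofetilide plus 5 SD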;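 further: thallium influx through hERG after potassium depolarization seen as dye fluorescence rise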
KCNK9 block = human KCNK9 channel inhibition; hit rate 1.2% among 310,000; HEK293 KCNK9, FluxOR thallium flux fluorescence; hits give low values; B-score at 10 µM; AID 488922;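 active means ratio B-score over 3 SD below the library mean, with starting fluorescence within 5 SD of its mean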;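 further: negative B-score means less thallium flux so channel inhibition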
KCNQ1 inh valid = confirmation of human KCNQ1 potassium channel inhibitors; shares compounds with KCNQ1 block; KCNQ1 cell line, FluxOR thallium flux fluorescence; inhibition, % at 10 µM; hit rate 93% among 1,600; AID 588353;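 active means primary screen active, with duplicate mean exceeding buffer control mean plus 3 SD of buffer wells, cut at about 28% in these data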;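 further: 0% = buffer control ratio and 100% = XE991 inhibitor control ratio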
CHO Tl flux = activity in parental CHO cells lacking KCNQ1; shares compounds with KCNQ1 block; parental CHO-K1, FluxOR thallium flux fluorescence ratio; hits give low values; zero means no signal rise above baseline; fluorescence ratio (Tl flux) at 10 µM; hit rate 21% among 1,600;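 active means mean of duplicate thallium-flux fluorescence ratios in parental host cells more than 5 SD below the buffer control mean, cut at about 0.38 in these data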;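 further: ratio is peak minus minimum fluorescence divided by baseline fluorescence; actives read low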
KCNQ1 ephys val = confirmation of human KCNQ1 potassium channel inhibitors by electrophysiology; shares compounds with KCNQ1 block; KCNQ1-CHO cells, automated patch clamp current; calls only at 10 µM; hit rate 20% among 490; AID 624120;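 active means KCNQ1 current drop exceeding 3 SD of negative control wells, seen in both duplicate runs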;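 further: steady state current during a 2 s step from -80 to +40 mV; negative values mean current inhibition and positive values mean potentiation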
KCNQ2 spec = rat KCNQ2 inhibition in KCNQ1 inhibitor specificity screen; shares compounds with KCNQ1 block; hit rate 71% among 1,600; inhibition, % at 10 µM; KCNQ2 cells, FluxOR thallium flux fluorescence;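 active means mean percent inhibition of the KCNQ2 thallium signal more than 5 SD above the buffer-only control wells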;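 further: KCNQ2 expressed in CHO cells; 0% = buffer control wells and 100% = XE-991 inhibitor control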
KCNQ1-KCNE1 inh = human KCNQ1/KCNE1 inhibition in KCNQ1 specificity screen; AID 652147; hit rate 77% among 1,600; shares compounds with KCNQ1 block; KCNQ1/KCNE1 cells, FluxOR thallium flux fluorescence; inhibition, % at 10 µM;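 active means mean percent inhibition of duplicate wells above the buffer-only control mean plus 3 SD of those controls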;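 further: 0% = buffer only wells and 100% = XE-991 inhibitor control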
An asterisk follows results filed as active; i = inactive; . = not tested or not shown; + = active, no number. Hits are enriched below; roughly 3.8% of the tested compounds scored in any of these assays.

SMILES	KCNK3 block	KCNQ1 block	Kir21 inh	KCNQ1 act	hERG protect	KCNK9 block	KCNQ1 inh valid	CHO Tl flux	KCNQ2 spec	KCNQ1-KCNE1 inh	others
S=C(NCCc1ccccc1)Nc1ccc(Cl)cc1Cl	i	7*	-1.32	i	-6.6	i	33.5*	0.491	i	i
O=C1OC(c2ccccc2)=C/C1=C/N1CCCCC1	i	i	-0.23	i	-7.1	i	.	.	.	.
O=C1c2ccc(Br)cc2C(=O)N1c1ccc(Cc2ccncc2)cc1	i	15*	-1.31	i	-9.9	i	140.0*	0.497	99.3%*	127.5%*	KCNQ1 ephys val=i
COc1cc(C)c(C(=O)Oc2cc(C)c(C(=O)O)c(O)c2C)c(O)c1C(=O)O	i	i	-1.13	i	-3.2	i	.	.	.	.
COc1ccccc1NC(=O)C1CCN(C(=O)c2ccco2)CC1	i	i	-0.7	i	-8.1	i	.	.	.	.
N#Cc1cc2c(nc1Cl)CCCC2	i	i	-0.76	i	-8.9	i	.	.	.	.
O=c1[nH]c2ccccc2c(O)c1-c1ccccc1	i	i	-0.5	i	-9.6	i	.	.	.	.
CSc1nc2c(c(=O)[nH]1)C(c1ccc(C(F)(F)F)cc1)CC(=O)N2 (stereo not drawn)	i	i	0.07	i	-5.0	i	.	.	.	.
Cc1cc(C)cc(NC(=O)CSc2nc3ccccc3nc2N2CCCCC2)c1	i	6*	0.35	i	-9.4	i	68.5*	0.463	92.0%*	86.0%*
Fc1ccc(NC(=S)Nc2cccnc2)cc1Cl	i	8*	0.55	i	-12.8	i	66.5*	0.469	i	34.5%*
COc1ccc(-c2cc(-c3nnc(COC(=O)c4ccc(O)cc4)o3)c3ccccc3n2)cc1OC	i	9*	0.61	i	-21.7	i	104.5*	0.426	98.3%*	+	KCNQ1 ephys val=i
Clc1ccc(-c2nc(N3CCCCC3)nc3ccccc23)cc1	i	8*	1.46	i	-6.8	i	132.5*	0.436	85.0%*	197.0%*	KCNQ1 ephys val=+
Cc1ccc(-c2nc3ccccc3o2)cc1NC(=O)Cc1cccs1	i	i	2.03	i	-6.3	i	.	.	.	.
CC1CCCC(NC(=O)CCC(=O)N2CCOc3ccccc32)C1C (stereo not drawn)	i	i	-0.24	i	-4.0	i	.	.	.	.
Cc1nc(-c2ccc(S(=O)(=O)N3CCN(c4cccc(C)c4C)CC3)cc2)co1	i	6*	0.07	i	-7.9	i	74.0*	0.501	103.7%*	112.0%*
CN(C)CCN(C(=O)c1ccc2ccccc2c1)c1nc2c(F)cccc2s1	i	i	1.68	i	-13.7	i	.	.	.	.
O=C(c1ccc(NC(=S)Nc2ccc(Cl)c(Cl)c2)cc1)N1CCCC1	i	9*	-0.88	i	-15.2	i	36.0*	0.499	i	i
Cc1ccc(S(=O)(=O)NCc2cn3ccccc3n2)c(C)c1	i	i	-0.23	i	-1.4	i	.	.	.	.
Cc1ccc(OCc2cc(C(=O)N3CCC(Oc4cccnc4)CC3)no2)cc1C	i	7*	0.37	i	-12.9	i	113.5*	0.42	83.3%*	52.0%*	KCNQ1 ephys val=i
COc1ccc(-c2cc(C(=O)N3CCN(c4cccc(C)c4C)CC3)c3ccccc3n2)cc1OC	i	8*	-0.68	i	-28.7	i	60.5*	0.448	108.0%*	95.5%*
O=C1CN(c2nc3nonc3nc2N2CCCCC2)CCN1	i	i	0.67	i	-17.9	i	.	.	.	.
Cc1sc2ncnc(NCC3COc4ccccc4O3)c2c1C (stereo not drawn)	i	i	-0.79	i	-21.1	i	.	.	.	.
CCOc1cc(S(=O)(=O)NCc2ccncc2)ccc1Cl	i	8*	-0.72	i	-11.9	i	73.5*	0.5	i	36.5%*
CCCN1Cc2cccc(C(=O)Nc3ccc(C)cc3)c2C1=O	i	i	-2	i	-11.2	i	.	.	.	.
Cc1cc(F)ccc1S(=O)(=O)N1CCCOC1CNC(=O)C(=O)NC1CC1 (stereo not drawn)	i	i	1.21	i	-3.7	i	.	.	.	.
SMILES	KCNK3 block	KCNQ1 block	Kir21 inh	KCNQ1 act	hERG protect	KCNK9 block	KCNQ1 inh valid	CHO Tl flux	KCNQ2 spec	KCNQ1-KCNE1 inh	others
c1ccc(-c2csc3ncnc(NCC4COc5ccccc5O4)c23)cc1 (stereo not drawn)	i	9*	0.76	i	-10.6	i	151.0*	0.351*	131.7%*	+
CCOC(=O)c1ccc[n+](CC(=O)c2ccc(NC(=O)c3ccccc3)cc2)c1	i	i	0.61	i	-3.7	i	.	.	.	.
COC(=O)c1ccc2c(=O)n(-c3ccccc3)c(SCN3C(=O)c4ccccc4C3=O)nc2c1	i	6*	-0.47	i	-7.6	i	87.0*	0.513	i	65.5%*
Cc1cccc(C)c1OCC(=O)Nc1cccc(-c2nnc(-c3ccccc3)o2)c1	i	i	1	i	-15.2	i	.	.	.	.
CN(C1=C(NC(=O)c2ccccc2)C(=O)c2ccccc2C1=O)C1CCS(=O)(=O)C1 (stereo not drawn)	i	i	0.09	i	-1.4	i	.	.	.	.
O=C(NC1CCCCC1)C(c1ccncc1)N(Cc1ccc2c(c1)OCO2)C(=O)c1cnsn1 (stereo not drawn)	i	7*	1.74	i	-6.6	i	65.0*	0.441	i	72.5%*
COc1cccc(-c2cc(C(=O)N3CCc4ccccc4C3)[nH]n2)c1	i	i	-1.32	i	-8.8	i	.	.	.	.
Cc1cc(C)nc(NC(=O)c2ccc(COc3ccccc3Cl)cc2)c1	i	8*	-0.2	i	-6.2	i	103.0*	0.447	106.0%*	123.0%*	KCNQ1 ephys val=i
NNc1ccc2c(C(F)(F)F)cc(C(F)(F)F)nc2n1	i	i	-0.15	i	-5.2	i	.	.	.	.
Cc1cccc(NC(=S)NCCSc2ccc(Cl)cc2)c1	i	8*	-0.28	i	-17.2	i	82.0*	0.426	60.3%*	95.5%*
CCN(Cc1ccncc1)C(=O)c1cc(COc2ccc(F)cc2Cl)on1	i	i	-1.42	i	-4.4	i	.	.	.	.
OCCNc1c2ccccc2nc2c(F)c(F)c(F)c(F)c12	i	6*	-0.94	i	-14.0	i	84.0*	0.372*	105.0%*	101.0%*
